{"source": "ChEMBL document CHEMBL1147798", "about": "“Novel bis(1H-indol-2-yl)methanones as potent inhibitors of FLT3 and platelet-derived growth factor receptor tyrosine kinase” (J Med Chem, 2006)", "key": {"[1]": {"target": "Platelet-derived growth factor receptor (Mus musculus, UniProt P05622+P26618)", "experiment": "Inhibition of endogenous PDGFR in Swiss3T3 fibroblasts"}, "[2]": {"target": "T1, Receptor-type tyrosine-protein kinase FLT3 (Homo sapiens, UniProt P36888)", "T1 sequence (P36888 whole entry)": "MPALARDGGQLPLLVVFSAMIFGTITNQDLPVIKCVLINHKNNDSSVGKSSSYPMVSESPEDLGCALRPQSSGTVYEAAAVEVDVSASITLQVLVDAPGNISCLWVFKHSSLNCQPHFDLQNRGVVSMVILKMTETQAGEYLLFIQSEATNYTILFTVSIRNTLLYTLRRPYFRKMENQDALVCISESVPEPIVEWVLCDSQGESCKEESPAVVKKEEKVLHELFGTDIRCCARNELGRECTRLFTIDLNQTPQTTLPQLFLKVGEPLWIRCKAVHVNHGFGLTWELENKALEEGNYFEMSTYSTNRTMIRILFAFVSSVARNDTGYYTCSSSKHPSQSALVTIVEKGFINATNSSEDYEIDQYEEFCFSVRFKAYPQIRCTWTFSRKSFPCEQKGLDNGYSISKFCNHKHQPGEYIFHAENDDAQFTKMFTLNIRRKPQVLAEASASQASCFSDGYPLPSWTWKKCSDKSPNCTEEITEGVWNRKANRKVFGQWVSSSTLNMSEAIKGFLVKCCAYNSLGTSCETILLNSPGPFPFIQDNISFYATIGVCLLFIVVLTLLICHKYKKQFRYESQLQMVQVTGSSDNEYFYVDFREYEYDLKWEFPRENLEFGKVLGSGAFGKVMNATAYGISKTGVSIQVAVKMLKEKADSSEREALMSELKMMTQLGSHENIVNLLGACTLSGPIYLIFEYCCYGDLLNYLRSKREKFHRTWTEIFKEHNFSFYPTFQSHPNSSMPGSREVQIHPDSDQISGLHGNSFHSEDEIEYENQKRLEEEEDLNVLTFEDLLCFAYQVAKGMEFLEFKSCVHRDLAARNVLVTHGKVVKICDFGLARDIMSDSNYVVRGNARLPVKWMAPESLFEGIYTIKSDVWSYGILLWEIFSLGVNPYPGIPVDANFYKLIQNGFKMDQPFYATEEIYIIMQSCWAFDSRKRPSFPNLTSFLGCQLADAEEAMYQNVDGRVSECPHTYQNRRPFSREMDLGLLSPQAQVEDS", "experiment": "Inhibition of endogenous FLT3 in EOL1 cells", "type": "cell-based"}, "[3]": {"target": "Platelet-derived growth factor receptor beta (Homo sapiens, UniProt P09619)", "sequence (P09619 whole entry)": "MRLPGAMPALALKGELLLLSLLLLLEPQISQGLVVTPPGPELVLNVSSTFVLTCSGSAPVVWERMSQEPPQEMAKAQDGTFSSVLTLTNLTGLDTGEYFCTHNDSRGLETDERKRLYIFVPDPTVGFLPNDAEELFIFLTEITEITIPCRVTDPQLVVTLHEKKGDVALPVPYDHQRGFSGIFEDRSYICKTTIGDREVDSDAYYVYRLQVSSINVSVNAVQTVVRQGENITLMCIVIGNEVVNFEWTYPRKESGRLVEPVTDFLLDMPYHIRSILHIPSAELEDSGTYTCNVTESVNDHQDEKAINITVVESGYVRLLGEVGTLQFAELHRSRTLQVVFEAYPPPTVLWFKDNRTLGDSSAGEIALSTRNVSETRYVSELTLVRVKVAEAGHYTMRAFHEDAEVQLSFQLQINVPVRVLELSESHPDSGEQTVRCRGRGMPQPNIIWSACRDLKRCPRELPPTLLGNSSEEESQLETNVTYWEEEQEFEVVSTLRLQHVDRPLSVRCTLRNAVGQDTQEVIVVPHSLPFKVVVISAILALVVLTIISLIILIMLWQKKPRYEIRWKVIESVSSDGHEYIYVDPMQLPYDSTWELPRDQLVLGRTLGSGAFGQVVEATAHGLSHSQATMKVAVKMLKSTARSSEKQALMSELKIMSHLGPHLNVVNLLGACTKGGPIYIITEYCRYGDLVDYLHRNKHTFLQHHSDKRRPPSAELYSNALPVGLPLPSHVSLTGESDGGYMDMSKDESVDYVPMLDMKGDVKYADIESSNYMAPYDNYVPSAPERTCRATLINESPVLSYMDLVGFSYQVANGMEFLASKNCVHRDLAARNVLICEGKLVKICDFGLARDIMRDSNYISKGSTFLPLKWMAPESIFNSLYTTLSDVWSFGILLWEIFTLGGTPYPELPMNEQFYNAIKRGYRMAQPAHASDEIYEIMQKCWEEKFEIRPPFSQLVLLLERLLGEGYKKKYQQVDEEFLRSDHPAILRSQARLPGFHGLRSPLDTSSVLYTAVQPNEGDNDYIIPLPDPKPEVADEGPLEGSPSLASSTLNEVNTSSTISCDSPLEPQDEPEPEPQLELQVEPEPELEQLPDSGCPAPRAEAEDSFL", "experiment": "Inhibition of human PDGFR beta"}, "[4]": {"target": "Mast/stem cell growth factor receptor Kit (Homo sapiens) (UniProt P10721)", "sequence (P10721 whole entry)": "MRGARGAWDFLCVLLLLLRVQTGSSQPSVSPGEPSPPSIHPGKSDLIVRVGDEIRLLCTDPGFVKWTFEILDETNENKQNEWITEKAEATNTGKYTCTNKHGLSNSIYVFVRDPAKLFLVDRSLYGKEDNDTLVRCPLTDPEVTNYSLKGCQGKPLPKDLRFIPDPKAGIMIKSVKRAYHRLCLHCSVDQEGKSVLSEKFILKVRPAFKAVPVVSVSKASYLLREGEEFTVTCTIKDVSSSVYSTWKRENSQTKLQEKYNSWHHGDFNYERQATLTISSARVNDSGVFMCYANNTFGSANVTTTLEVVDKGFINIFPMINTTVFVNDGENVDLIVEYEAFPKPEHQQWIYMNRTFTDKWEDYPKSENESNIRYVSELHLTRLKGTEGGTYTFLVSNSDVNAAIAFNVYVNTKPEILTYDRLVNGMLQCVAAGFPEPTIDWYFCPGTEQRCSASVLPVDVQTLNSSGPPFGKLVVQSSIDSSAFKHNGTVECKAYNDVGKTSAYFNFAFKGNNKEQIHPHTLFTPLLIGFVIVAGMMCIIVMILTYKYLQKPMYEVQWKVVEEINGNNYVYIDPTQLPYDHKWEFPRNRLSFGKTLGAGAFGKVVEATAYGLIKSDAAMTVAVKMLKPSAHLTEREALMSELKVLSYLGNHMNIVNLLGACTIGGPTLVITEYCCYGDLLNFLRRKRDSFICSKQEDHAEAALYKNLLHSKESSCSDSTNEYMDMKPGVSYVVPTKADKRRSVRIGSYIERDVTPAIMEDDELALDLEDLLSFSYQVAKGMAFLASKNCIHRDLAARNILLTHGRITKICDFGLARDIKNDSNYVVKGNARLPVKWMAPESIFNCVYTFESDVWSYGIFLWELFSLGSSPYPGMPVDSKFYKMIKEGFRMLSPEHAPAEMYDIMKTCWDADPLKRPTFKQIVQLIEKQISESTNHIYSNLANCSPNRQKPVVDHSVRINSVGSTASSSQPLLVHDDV", "experiment": "Inhibition of DNA synthesis in IL3 dependent FDC-P1 cells expressing KIT D814V mutant", "type": "functional, cell-based", "procedure,_shortened": "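Parental FDC-P1 cells or FDC-P1 lines expressing KIT variants treated 42 h with compound, with or without IL-3 or stem cell factor; DNA synthesis measured as [³H]thymidine incorporation.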"}, "Bcr/Abl fusion protein": {"target": "Bcr/Abl fusion protein (Homo sapiens, UniProt P00519)", "sequence (P00519 whole entry, the tested form may be a part)": "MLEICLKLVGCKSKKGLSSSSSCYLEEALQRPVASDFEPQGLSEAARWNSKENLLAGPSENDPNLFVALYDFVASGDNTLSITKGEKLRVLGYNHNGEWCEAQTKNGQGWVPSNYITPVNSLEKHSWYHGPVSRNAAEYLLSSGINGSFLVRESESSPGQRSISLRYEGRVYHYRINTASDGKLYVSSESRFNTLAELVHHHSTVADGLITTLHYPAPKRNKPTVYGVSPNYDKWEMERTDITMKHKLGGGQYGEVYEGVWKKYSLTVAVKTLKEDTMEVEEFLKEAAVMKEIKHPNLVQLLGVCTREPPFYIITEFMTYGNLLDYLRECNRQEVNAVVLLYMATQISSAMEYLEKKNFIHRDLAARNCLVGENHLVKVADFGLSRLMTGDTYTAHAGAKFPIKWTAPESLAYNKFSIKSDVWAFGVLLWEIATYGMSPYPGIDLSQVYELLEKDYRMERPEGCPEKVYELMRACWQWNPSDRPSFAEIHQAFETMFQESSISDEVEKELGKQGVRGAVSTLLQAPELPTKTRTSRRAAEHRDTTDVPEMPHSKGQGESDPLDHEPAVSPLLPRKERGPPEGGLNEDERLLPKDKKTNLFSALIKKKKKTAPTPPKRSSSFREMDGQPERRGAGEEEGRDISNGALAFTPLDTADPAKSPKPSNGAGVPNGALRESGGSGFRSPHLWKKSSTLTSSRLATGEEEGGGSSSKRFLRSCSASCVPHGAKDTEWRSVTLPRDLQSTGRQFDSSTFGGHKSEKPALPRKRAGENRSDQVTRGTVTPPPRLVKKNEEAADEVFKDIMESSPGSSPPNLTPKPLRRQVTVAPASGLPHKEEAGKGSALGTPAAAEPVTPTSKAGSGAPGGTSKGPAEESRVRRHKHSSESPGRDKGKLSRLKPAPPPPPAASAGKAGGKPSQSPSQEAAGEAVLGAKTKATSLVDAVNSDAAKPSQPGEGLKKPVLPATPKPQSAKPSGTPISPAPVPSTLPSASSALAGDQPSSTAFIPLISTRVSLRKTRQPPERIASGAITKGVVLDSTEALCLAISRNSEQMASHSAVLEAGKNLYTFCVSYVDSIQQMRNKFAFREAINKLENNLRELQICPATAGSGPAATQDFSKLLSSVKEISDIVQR", "sequence (P11274 whole entry, further chain, the tested form may be a part)": "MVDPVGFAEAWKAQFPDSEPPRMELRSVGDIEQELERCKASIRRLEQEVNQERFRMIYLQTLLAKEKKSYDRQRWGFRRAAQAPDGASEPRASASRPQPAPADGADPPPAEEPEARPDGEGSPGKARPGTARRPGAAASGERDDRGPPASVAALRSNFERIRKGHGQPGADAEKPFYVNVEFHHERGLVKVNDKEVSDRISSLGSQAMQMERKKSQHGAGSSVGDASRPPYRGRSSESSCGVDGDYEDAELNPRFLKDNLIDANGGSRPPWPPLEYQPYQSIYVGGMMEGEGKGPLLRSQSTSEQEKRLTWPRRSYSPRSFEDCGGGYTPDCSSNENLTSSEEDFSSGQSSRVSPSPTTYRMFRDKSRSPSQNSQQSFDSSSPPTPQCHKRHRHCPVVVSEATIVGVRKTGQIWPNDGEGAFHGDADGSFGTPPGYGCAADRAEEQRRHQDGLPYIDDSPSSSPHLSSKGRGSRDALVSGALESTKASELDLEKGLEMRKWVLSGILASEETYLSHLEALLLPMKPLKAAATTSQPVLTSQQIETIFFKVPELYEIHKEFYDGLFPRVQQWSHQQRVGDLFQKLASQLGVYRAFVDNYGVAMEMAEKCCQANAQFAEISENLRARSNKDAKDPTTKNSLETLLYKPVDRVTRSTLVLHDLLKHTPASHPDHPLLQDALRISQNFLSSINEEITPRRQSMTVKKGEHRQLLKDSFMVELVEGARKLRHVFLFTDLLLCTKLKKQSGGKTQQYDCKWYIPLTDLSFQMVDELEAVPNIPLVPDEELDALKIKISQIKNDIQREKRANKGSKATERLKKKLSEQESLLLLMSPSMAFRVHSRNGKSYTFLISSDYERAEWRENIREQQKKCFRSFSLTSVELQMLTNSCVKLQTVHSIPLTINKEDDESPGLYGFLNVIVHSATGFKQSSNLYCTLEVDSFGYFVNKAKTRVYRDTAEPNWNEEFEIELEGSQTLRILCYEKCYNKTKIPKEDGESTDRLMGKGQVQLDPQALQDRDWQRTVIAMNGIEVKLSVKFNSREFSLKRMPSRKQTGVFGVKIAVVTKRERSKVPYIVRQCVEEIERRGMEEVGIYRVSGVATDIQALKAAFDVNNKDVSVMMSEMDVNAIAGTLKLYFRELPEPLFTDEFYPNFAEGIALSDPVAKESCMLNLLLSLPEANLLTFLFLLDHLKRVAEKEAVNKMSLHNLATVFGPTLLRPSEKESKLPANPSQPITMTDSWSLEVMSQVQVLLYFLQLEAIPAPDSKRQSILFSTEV", "experiment": "Inhibition of oncogenic Bcr-Abl kinase in K562 cells", "type": "cell-based", "procedure,_shortened": "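K562 cells, 2 × 10⁶ in 1 mL serum-free RPMI1640, inhibitor or 1% DMSO at 37 °C for 2 h; lysates immunoblotted with anti-pAbl and anti-Abl to gauge Bcr-Abl autophosphorylation.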"}, "[5]": {"target": "Tyrosine-protein kinase ABL1 (Homo sapiens, UniProt P00519)", "sequence (P00519 whole entry, the tested form may be a part)": "as the sequence (P00519 whole entry, the tested form may be a part) above", "experiment": "Inhibition of recombinant Abl", "procedure,_shortened": "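0.5 µg GST-c-Abl catalytic domain preincubated 10 min on ice with inhibitor (DMSO stock) in 50 mM Tris-HCl pH 7.5, 10 mM MgCl₂, 10 µM orthovanadate, 1 mM DTT; [³²Pγ]ATP, final ATP 111 nM, 30 °C 30 min; SDS-PAGE; autophosphorylation radioactivity normalized to Coomassie-stained protein.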"}, "[6]": {"target": "T1, Receptor-type tyrosine-protein kinase FLT3", "experiment": "Inhibition of human FLT3"}}, "note": "Active and inactive are the calls of the source. The calls are words filed in the database; no cut-off is given here."}
{"smiles": "O=C(c1cc2ccccc2[nH]1)c1cc2cc(Oc3ccccc3)ccc2[nH]1", "values": [{"measurement": "IC50", "setting": "[1]", "value": 10, "unit": "µM"}]}
{"smiles": "COc1ccc2[nH]c(C(=O)c3cc4c(Cl)cccc4[nH]3)cc2c1", "values": [{"measurement": "IC50", "setting": "[1]", "value": "> 30", "unit": "µM"}]}
{"smiles": "O=C(c1cc2cc(O)ccc2[nH]1)c1cc2cccc(F)c2[nH]1", "values": [{"measurement": "IC50", "setting": "[2]", "value": "> 30", "unit": "µM"}, {"measurement": "IC50", "setting": "[1]", "value": 4.8, "unit": "µM"}]}
{"smiles": "CCc1cccc2cc(C(=O)c3cc4cc(O)ccc4[nH]3)[nH]c12", "values": [{"measurement": "IC50", "setting": "[1]", "value": 4.4, "unit": "µM"}]}
{"smiles": "COc1cccc2[nH]c(C(=O)c3cc4cc(O)ccc4[nH]3)cc12", "values": [{"measurement": "IC50", "setting": "[1]", "value": 0.96, "unit": "µM"}]}
{"smiles": "O=C(c1cc2cc(O)ccc2[nH]1)c1cc2c(Br)cccc2[nH]1", "values": [{"measurement": "IC50", "setting": "[1]", "value": 6.1, "unit": "µM"}]}
{"smiles": "COc1ccc2[nH]c(C(=O)c3cc4ccc(F)cc4[nH]3)cc2c1", "values": [{"measurement": "IC50", "setting": "[1]", "value": 0.84, "unit": "µM"}]}
{"smiles": "COc1ccc2[nH]c(C(=O)c3cc4cc(Br)ccc4[nH]3)cc2c1", "values": [{"measurement": "IC50", "setting": "[1]", "value": 8.5, "unit": "µM"}]}
{"smiles": "COc1ccc2[nH]c(C(=O)c3cc4cccc(Cl)c4[nH]3)cc2c1", "values": [{"measurement": "IC50", "setting": "[2]", "value": "> 30", "unit": "µM"}, {"measurement": "IC50", "setting": "[1]", "value": "> 30", "unit": "µM"}]}
{"smiles": "Cc1cccc2[nH]c(C(=O)c3cc4cc(O)ccc4[nH]3)cc12", "values": [{"measurement": "IC50", "setting": "[3]", "value": 0.458, "unit": "µM"}, {"measurement": "Activity", "setting": "[4]", "value": "inactive"}, {"measurement": "IC50", "setting": "[1]", "value": 0.96, "unit": "µM"}]}
{"smiles": "Cc1cccc2[nH]c(C(=O)c3cc4cc(OCCN5CCCCC5)ccc4[nH]3)cc12", "values": [{"measurement": "IC50", "setting": "[3]", "value": 1.2, "unit": "µM"}, {"measurement": "IC50", "setting": "[1]", "value": 10, "unit": "µM"}]}
{"smiles": "COc1ccc2[nH]c(C(=O)c3cc4ccc(C)cc4[nH]3)cc2c1", "values": [{"measurement": "IC50", "setting": "[1]", "value": 0.51, "unit": "µM"}]}
{"smiles": "COc1cccc2cc(C(=O)c3cc4cc(O)ccc4[nH]3)[nH]c12", "values": [{"measurement": "IC50", "setting": "[1]", "value": 2.9, "unit": "µM"}]}
{"smiles": "O=C(c1cc2ccccc2[nH]1)c1cc2cc(O)ccc2[nH]1", "values": [{"measurement": "IC50", "setting": "[2]", "value": 0.57, "unit": "µM"}, {"measurement": "IC50", "setting": "[1]", "value": 0.2, "unit": "µM"}]}
{"smiles": "Cc1cccc2[nH]c(C(=O)c3cc4cc(F)ccc4[nH]3)cc12", "values": [{"measurement": "IC50", "setting": "[1]", "value": 1.2, "unit": "µM"}]}
{"smiles": "COc1ccc2[nH]c(C(=O)c3cc4c(F)cccc4[nH]3)cc2c1", "values": [{"measurement": "IC50", "setting": "[1]", "value": 8.1, "unit": "µM"}]}
{"smiles": "O=C(c1cc2cc(O)ccc2[nH]1)c1cc2ccc(F)cc2[nH]1", "values": [{"measurement": "IC50", "setting": "[1]", "value": 0.59, "unit": "µM"}]}
{"smiles": "COc1ccc2[nH]c(C(=O)c3cc4ccc(Cl)cc4[nH]3)cc2c1", "values": [{"measurement": "IC50", "setting": "[3]", "value": 0.055, "unit": "µM"}, {"measurement": "IC50", "setting": "[1]", "value": 0.2, "unit": "µM"}]}
{"smiles": "O=C(c1cc2cc(O)ccc2[nH]1)c1cc2cc(O)ccc2[nH]1", "values": [{"measurement": "IC50", "setting": "[2]", "value": 0.04, "unit": "µM"}, {"measurement": "IC50", "setting": "Bcr/Abl fusion protein", "value": 4.2, "unit": "µM"}, {"measurement": "IC50", "setting": "[5]", "value": 1.3, "unit": "µM"}, {"measurement": "IC50", "setting": "[3]", "value": 0.171, "unit": "µM"}, {"measurement": "IC50", "setting": "[1]", "value": 0.3, "unit": "µM"}, {"measurement": "IC50", "setting": "[6]", "value": 0.033, "unit": "µM"}]}
{"smiles": "COc1ccc2cc(C(=O)c3cc4cc(OCCN(C)C)ccc4[nH]3)[nH]c2c1", "values": [{"measurement": "IC50", "setting": "[1]", "value": 2.8, "unit": "µM"}]}
{"smiles": "COc1cccc2[nH]c(C(=O)c3cc4ccccc4[nH]3)cc12", "values": [{"measurement": "IC50", "setting": "[1]", "value": 1.5, "unit": "µM"}]}
{"smiles": "COc1ccc2cc(C(=O)c3cc4cc(O)ccc4[nH]3)[nH]c2c1", "values": [{"measurement": "IC50", "setting": "[1]", "value": 0.65, "unit": "µM"}]}
{"smiles": "Cc1cc2ncc(-c3ccccc3)nc2cc1C", "note": "[AG1295]", "values": [{"measurement": "IC50", "setting": "[2]", "value": 1.1, "unit": "µM"}, {"measurement": "IC50", "setting": "[1]", "value": 5.4, "unit": "µM"}]}
{"smiles": "COc1ccc2[nH]c(C(=O)c3cc4cc(Cl)ccc4[nH]3)cc2c1", "values": [{"measurement": "IC50", "setting": "[1]", "value": 2.5, "unit": "µM"}]}
{"smiles": "O=C(c1cc2ccccc2[nH]1)c1cc2ccccc2[nH]1", "values": [{"measurement": "IC50", "setting": "[1]", "value": 1, "unit": "µM"}]}
{"smiles": "O=C(c1cc2cc(F)ccc2[nH]1)c1cc2cc(OCCN3CCCCC3)ccc2[nH]1", "values": [{"measurement": "IC50", "setting": "[1]", "value": 0.5, "unit": "µM"}]}
{"smiles": "COc1ccc2[nH]c(Cc3cc4ccccc4[nH]3)cc2c1", "values": [{"measurement": "IC50", "setting": "[2]", "value": "> 30", "unit": "µM"}, {"measurement": "IC50", "setting": "[1]", "value": "> 30", "unit": "µM"}]}
{"smiles": "O=C(c1cc2cc(O)ccc2[nH]1)c1cc2cc(F)ccc2[nH]1", "values": [{"measurement": "IC50", "setting": "[1]", "value": 0.73, "unit": "µM"}]}
{"smiles": "Cc1ccc2cc(C(=O)c3cc4cc(O)ccc4[nH]3)[nH]c2c1", "values": [{"measurement": "IC50", "setting": "[1]", "value": 0.58, "unit": "µM"}]}
{"smiles": "COc1ccc2[nH]c(C(=O)c3cc4cc(C)ccc4[nH]3)cc2c1", "values": [{"measurement": "IC50", "setting": "[1]", "value": "> 30", "unit": "µM"}]}
{"smiles": "COc1ccc2[nH]c(C(=O)c3cc4cc(F)ccc4[nH]3)cc2c1", "values": [{"measurement": "IC50", "setting": "[1]", "value": 0.4, "unit": "µM"}]}
{"smiles": "O=C(c1cc2cc(F)ccc2[nH]1)c1cc2cc(OCc3ccccc3)ccc2[nH]1", "values": [{"measurement": "IC50", "setting": "[2]", "value": "> 30", "unit": "µM"}, {"measurement": "IC50", "setting": "[1]", "value": 5.8, "unit": "µM"}]}
{"smiles": "O=C(c1cc2ccccc2[nH]1)c1cc2cc(F)ccc2[nH]1", "values": [{"measurement": "IC50", "setting": "[1]", "value": 0.76, "unit": "µM"}]}
{"smiles": "COc1ccc2cc(C(=O)c3cc4cc(OCc5ccccc5)ccc4[nH]3)[nH]c2c1", "values": [{"measurement": "IC50", "setting": "[1]", "value": "> 30", "unit": "µM"}]}
{"smiles": "Cc1ccc2[nH]c(C(=O)c3cc4cc(O)ccc4[nH]3)cc2c1", "values": [{"measurement": "IC50", "setting": "[1]", "value": 3.5, "unit": "µM"}]}
{"smiles": "O=C(c1cc2cc(O)ccc2[nH]1)c1cc2c(Cl)cccc2[nH]1", "values": [{"measurement": "IC50", "setting": "[1]", "value": 0.5, "unit": "µM"}]}
{"smiles": "COc1ccc2cc(C(=O)c3cc4cc(OCCN5CCCCC5)ccc4[nH]3)[nH]c2c1", "values": [{"measurement": "IC50", "setting": "[1]", "value": 1, "unit": "µM"}]}
{"smiles": "COc1ccc2[nH]c(Cc3cc4cc(F)ccc4[nH]3)cc2c1", "values": [{"measurement": "IC50", "setting": "[2]", "value": "> 30", "unit": "µM"}, {"measurement": "IC50", "setting": "[1]", "value": "> 30", "unit": "µM"}]}
{"smiles": "COc1ccc2[nH]c(C(=O)c3cc4c(C)cccc4[nH]3)cc2c1", "values": [{"measurement": "IC50", "setting": "[1]", "value": 4.03, "unit": "µM"}]}
{"smiles": "O=C(c1cc2cc(O)ccc2[nH]1)c1cc2c(F)cccc2[nH]1", "values": [{"measurement": "IC50", "setting": "[1]", "value": 0.62, "unit": "µM"}]}
